# TRPC4 block: inhibitors of mouse TRPC4 channel. Q9QUQ5. AID 2247. 300,000 tested, 0.39% active. HEK293 TRPC4beta/mu-opioid, DAMGO-evoked Fluo4 calcium flux; active compounds read low. B-score at 10 µM;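 active = B-score over 3 SD under the library average, no early fluorescence shift, positive overall ratio signal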
# Target sequence (Q9QUQ5 whole entry, looked up): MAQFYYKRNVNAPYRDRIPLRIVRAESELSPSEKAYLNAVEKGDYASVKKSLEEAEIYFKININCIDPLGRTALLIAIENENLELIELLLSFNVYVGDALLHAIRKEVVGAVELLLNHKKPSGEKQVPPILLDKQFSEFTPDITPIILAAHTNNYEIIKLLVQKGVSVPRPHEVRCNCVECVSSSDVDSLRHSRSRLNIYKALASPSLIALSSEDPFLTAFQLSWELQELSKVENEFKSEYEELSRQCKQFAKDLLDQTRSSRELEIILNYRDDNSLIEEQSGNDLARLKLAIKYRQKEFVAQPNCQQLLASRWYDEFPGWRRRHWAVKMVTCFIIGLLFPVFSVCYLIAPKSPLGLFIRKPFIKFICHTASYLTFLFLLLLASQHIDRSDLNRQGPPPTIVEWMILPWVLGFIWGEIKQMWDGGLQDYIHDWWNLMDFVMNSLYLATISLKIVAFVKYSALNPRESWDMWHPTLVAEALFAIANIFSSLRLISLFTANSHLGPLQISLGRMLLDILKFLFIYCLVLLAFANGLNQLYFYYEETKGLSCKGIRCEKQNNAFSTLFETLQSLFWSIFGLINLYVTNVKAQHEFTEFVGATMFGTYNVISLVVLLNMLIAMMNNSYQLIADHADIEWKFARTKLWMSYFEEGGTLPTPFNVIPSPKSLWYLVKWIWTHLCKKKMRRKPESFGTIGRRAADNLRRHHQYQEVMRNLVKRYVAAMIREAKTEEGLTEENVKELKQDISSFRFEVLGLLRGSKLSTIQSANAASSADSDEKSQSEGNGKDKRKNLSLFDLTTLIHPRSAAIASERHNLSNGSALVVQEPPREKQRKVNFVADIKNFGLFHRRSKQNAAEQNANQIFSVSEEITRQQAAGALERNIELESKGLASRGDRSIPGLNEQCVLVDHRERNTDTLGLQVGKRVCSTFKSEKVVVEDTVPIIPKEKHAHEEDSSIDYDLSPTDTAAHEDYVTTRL
#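 test system = HEK293 cells with stable TRPC4beta plus mu-opioid receptor expression | detection = Fluo4 Ca2+ flux fluorescence | read-out = integrated fluorescence ratio relative to baseline, converted to per-well B score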
# TRPC4 PAM: allosteric potentiators of mouse TRPC4 channel. HEK293 TRPC4beta/mu-opioid, DAMGO EC20, Fluo-4 Ca2+ flux; active compounds read high. B-score at 10 µM. 310,000 tested, 0.42% active. AID 2227;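 active = B-score of calcium response area above 5 SD of library B-scores, with initial fluorescence ratio within 5 SD of library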;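 note: B-score of integrated fluorescence ratio over time as area under calcium response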
# TRPC4 agonist: opens the mouse TRPC4 cation channel. B-score at 10 µM. HEK293 TRPC4beta/mu-opioid, Fluo4 calcium fluorescence; active compounds read high. 310,000 tested, 0.49% active. Q9QUQ5. AID 2237;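 active = B-score above 5 SD of library B-scores, and initial fluorescence ratio not above library mean plus 5 SD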;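 note: positive B-score marks a calcium rise read as TRPC4 activation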
#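 System: HEK293 cells stably co-expressing mouse TRPC4beta and mu-opioid receptor; Schedule: Fluo4 dye loading 45 min at room temperature, 110 s recording; Detection: Fluo4 fluorescence, kinetic; Evaluation: B-scored integrated calcium fluorescence ratio; Controls: buffer (low) and maximal DAMGO (high).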
# TRPC6 inh: mouse TRPC6 channel inhibition; HEK293-TRPC6, membrane potential dye, ACh-evoked depolarization; active compounds read low; 310,000 tested, 1.1% active; AID 2553; B-score at 10 µM; Q61143;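 active = B-score under library mean minus 3 SD, initial fluorescence not abnormally high, positive integrated signal ratio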;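 note: B-score derived from integrated fluorescence ratio over the kinetic read; more negative B-score means stronger inhibition of depolarization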
# TRPC6 activator: activators of mouse TRPC6 channel; 310,000 tested, 0.13% active; AID 2550; HEK293-TRPC6 membrane potential dye fluorescence; active compounds read high; Q61143; B-score at 10 µM;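 active = B-score of the integrated fluorescence ratio above library mean plus 3 SD, and starting fluorescence ratio within library mean plus 5 SD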;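 note: higher score means more depolarization so channel activation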
# TRPC4 spec 2: second check of whether TRPC6 inhibitors also affect mouse TRPC4. shares compounds with TRPC6 inh. HEK293 TRPC4/MOR, membrane potential dye fluorescence; channel activated by saturating DAMGO dose. inhibition, % at 10 µM. 920 tested, 42% active;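 active = compounds whose fluorescence signal differed from control wells by over 3 SD, either direction, in both duplicate plates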
# TRPC4 spec: tests whether TRPC6 inhibitors also affect mouse TRPC4. shares compounds with TRPC6 inh. HEK293 TRPC4/mu-opioid, membrane potential fluorescence. activity change, negative = inhibition, % at 10 µM. 920 tested, 61% active. AID 2777;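 active = rise or fall in signal beyond 3 SD of buffer-only wells in both replicate plates, either sign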;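 note: integrated kinetic ratio of fluorescence range over baseline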
# HEK293 MPD ctr 2-1: parental HEK293 nonspecific activity of TRPC6 inhibitors, second screen; signal change vs control, % at 10 µM; 920 tested, 31% active; shares compounds with TRPC6 inh; parental HEK293 membrane potential dye fluorescence; maximal acetylcholine challenge after compound addition;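 active = membrane potential signal moving either way by over 3 SD of the maximum-effect control, in both duplicate plates, meaning non-specific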
# HEK293 MPD ctr-1: parental HEK293 nonspecific activity of TRPC6 inhibitors; shares compounds with TRPC6 inh; parental HEK293 membrane potential dye fluorescence; membrane potential signal change, % at 10 µM; 920 tested, 60% active; AID 2780;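 active = membrane potential signal shifting up or down by more than 3 SD of buffer-only wells, on both duplicate plates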
# HEK293 MPD ctr-2: checks TRPC6 modulator effects in parental HEK293 cells; AID 488924; membrane potential signal change, % at 10 µM; 2,400 tested, 51% active; membrane potential dye fluorescence; shares compounds with TRPC6 inh;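 active = membrane potential signal moves up or down beyond 5 SD from buffer-only wells, on both duplicate plates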
# HEK293 MPD ctr 2-2: second check of TRPC6 modulator effects in parental HEK293 cells; membrane potential dye fluorescence; after compound, maximal acetylcholine stimulation; shares compounds with TRPC6 inh; inhibition, % at 10 µM; 2,400 tested, 14% active;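 active = membrane potential signal drops by more than 5 SD from the mean control signal, in both duplicate plates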;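 note: plate controls were acetylcholine ECmax control wells for no effect and buffer only wells for full effect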
# TRPC4/MOR mod: mouse TRPC4 off-target activity of TRPC6 modulators; shares compounds with TRPC6 inh; HEK293 TRPC4/mu-opioid, membrane potential fluorescence; percent change from control (negative = decrease, positive = increase), % at 10 µM; 2,400 tested, 69% active; AID 488927;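 active = membrane potential signal moved up or down beyond 5 SD of buffer control wells, in both duplicate plates, actives on both sides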;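 note: plate controls were assay buffer wells for no effect and DAMGO maximal-effect wells for full effect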
# TRPC4/MOR inh 2: mouse TRPC4 off-target activity of TRPC6 modulators, second screen. 2,400 tested, 55% active. inhibition, % at 10 µM. shares compounds with TRPC6 inh. HEK293 TRPC4/mu-opioid, membrane potential dye fluorescence; stimulated with maximal-effect DAMGO;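 active = drop in membrane potential signal beyond 5 SD of the control wells in both duplicate plates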;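 note: TRPC4 counter screen for TRPC6 hits run under conditions tuned for TRPC6 not TRPC4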
# TRPC6 inh conf: mouse TRPC6 inhibitor confirmation; shares compounds with TRPC6 inh; HEK293-TRPC6, membrane potential dye, ACh-evoked depolarization; inhibition, % at 10 µM; 3,300 tested, 43% active;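 active = fluorescence ratio falls more than 5 SD below the full-stimulation control mean, in both duplicate runs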;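 note: integrated fluorescence ratio of peak minus minimum over baseline after agonist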
# TRPC6 act conf: confirmation of mouse TRPC6 activators; HEK293-TRPC6 membrane potential dye fluorescence, FDSS; shares compounds with TRPC6 inh; activation, % at 10 µM; 2,800 tested, 11% active; AID 488961;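 active = ratio signal rise beyond 5 SD above unstimulated control wells' mean, seen in both duplicate runs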;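 note: plate controls were buffer EC0 wells for no effect and acetylcholine ECmax response for full effect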
# Active calls of the source: *; i = inactive; · = no result shown; + = active, no number. A selection: hits, their analogues and other compounds. The true share with any hit is near 2.3%.
SMILES,TRPC4 block,TRPC4 PAM,TRPC4 agonist,TRPC6 inh,TRPC6 activator,HEK293 MPD ctr-2,HEK293 MPD ctr 2-2,TRPC4/MOR mod,TRPC4/MOR inh 2,TRPC6 inh conf,TRPC6 act conf,others
COc1ccccc1C(CNC(=O)CSc1ccc2ccccc2c1)N(C)C (stereo unspecified),i,i,i,i,i,·,·,·,·,·,·,
Cc1cc(C)nc(NC2=NC3CCCCC3N2)n1 (stereo unspecified),i,i,i,-8.9*,i,192%*,128%*,-10%*,54%*,56%*,i,
CCOC(=O)N1CCN(C(=O)c2cccc(S(=O)(=O)Nc3ccc(Br)cc3)c2)CC1,i,i,i,-9*,i,·,·,·,·,i,·,TRPC4 spec 2=i;TRPC4 spec=i;HEK293 MPD ctr 2-1=252%*;HEK293 MPD ctr-1=i
Cc1cc(C)cc(N(CC(=O)Nc2ccccc2)C2=NC3CS(=O)(=O)CC3S2)c1 (stereo unspecified),i,i,i,i,i,·,·,·,·,·,·,
CN1/C(=C\C=[N+](C)c2ccccc2)C(C)(C)c2ccccc21,i,i,i,i,i,·,·,·,·,·,·,
N#C/C(=C/c1ccc(N2CCOCC2)o1)C(=O)Nc1ccccc1,i,i,i,i,50*,+,+,134%*,i,·,322%*,
O=C(CCN1CCOCC1)N1c2ccccc2Sc2ccc(Cl)cc21,i,i,i,-5.2*,i,i,75%*,14%*,i,50%*,·,
Cc1ccc(CC(=O)N(C)CC(=O)Nc2ccc(N3CCOCC3)cc2)cc1C,i,i,i,i,i,·,·,·,·,·,·,
CN1CCN(C(=O)c2cccc(COc3cc(Cl)ccc3Cl)c2)CC1,i,i,i,i,i,·,·,·,·,·,·,
OCCCN=c1cc(-c2ccccc2)oc2ccc(Cl)cc12,i,i,i,-7.3*,i,·,·,·,·,77%*,i,TRPC4 spec 2=68%*;TRPC4 spec=-19%*;HEK293 MPD ctr 2-1=i;HEK293 MPD ctr-1=-386%*
COc1cc2ccnc(Cc3cccc(OC)c3OC)c2cc1OC,i,i,i,i,i,·,·,·,·,·,·,
OC(CNCC1CCCO1)Cn1c2ccccc2c2ccccc21 (stereo unspecified),i,i,i,-6.5*,i,312%*,73%*,36%*,65%*,84%*,·,
CCn1c(C)[n+](Cc2ccccc2)c2ccc(Cl)cc21,i,i,i,i,i,·,·,·,·,·,·,
COc1ccc(S(=O)(=O)NC(C)C(=O)Nc2ccc3c(c2)OCO3)cc1OC (stereo unspecified),i,i,i,i,i,·,·,·,·,·,·,
CCN1CCCC1CNC(=O)c1cc2c(-c3cccc(OC)c3)nn(C)c2s1 (stereo unspecified),i,i,i,i,i,·,·,·,·,·,·,
COc1ccc(CC(=O)OCC(=O)Nc2cccc(Br)c2)cc1,i,i,i,i,i,·,·,·,·,·,·,
CN(C)CCNc1c2c(c(C#N)c3nc4ccccc4n13)CCCC2,i,i,i,-11*,i,·,·,·,·,73%*,i,TRPC4 spec 2=60%*;TRPC4 spec=-28%*;HEK293 MPD ctr 2-1=48%*;HEK293 MPD ctr-1=-384%*
Cc1cccc(C)c1Nc1c(-c2ccc(N3CCOCC3)cc2)nc2cnccn12,i,i,i,-8.3*,i,-236%*,i,-42%*,92%*,75%*,i,
COc1ccc(-c2sc(Nc3ccccc3)n[n+]2-c2ccc(F)cc2)c(C)c1C,i,i,i,-5.4*,i,i,i,i,63%*,i,i,
COc1cccc2c1nc(C)c1cc(C)oc12,i,i,i,-5.8*,i,-316%*,i,-54%*,42%*,i,i,
CCC(C(=O)O)N1C(=O)c2ccccc2C1=O (stereo unspecified),i,i,i,i,i,·,·,·,·,·,·,
Cc1ccc(C[n+]2cc(-c3ccc(Cl)cc3)n3c2CCC3)cc1,-7*,i,i,-5.6*,i,-96%*,i,-18%*,30%*,i,i,
Cc1ccc(F)cc1NC(=O)N1CCN(c2ccnc3cc(Cl)ccc23)CC1,i,i,i,-5.3*,i,-94%*,i,-24%*,i,i,i,
CNCC(O)Cn1c2c(c3ccccc31)CCCC2 (stereo unspecified),i,i,i,i,i,·,·,·,·,·,·,
CC1(C)CC(N=c2cc(-c3ccccc3)oc3ccc(Cl)cc23)CC(C)(C)N1,i,i,i,-9.6*,i,·,·,·,·,69%*,i,TRPC4 spec 2=42%*;TRPC4 spec=-26%*;HEK293 MPD ctr 2-1=-39%*;HEK293 MPD ctr-1=-328%*
Cc1cccc(NC(=S)N(CCCN(C)C)Cc2cc3cc4c(cc3[nH]c2=O)OCO4)c1,i,i,i,i,i,·,·,·,·,·,·,
COc1ccc(C(=O)Nc2cccc(N(C)S(C)(=O)=O)c2)cc1OC,i,i,i,i,i,·,·,·,·,·,·,
CCOC(=O)c1c(C)n(C)c2ccc(OCC(O)CN3CCN(C)CC3)cc12 (stereo unspecified),i,i,i,i,i,·,·,·,·,·,·,
c1ccc(CNc2nc(-c3ccccn3)nc3ccccc23)cc1,i,i,i,-7*,i,-208%*,i,-40%*,62%*,40%*,i,
